Results taken from ChEMBL document CHEMBL4834396, “Molecular Recognition and Imaging of Human Telomeric G-Quadruplex DNA in Live Cells: A Systematic Advancement of Thiazole Orange Scaffold To Enhance Binding Specificity and Inhibition of Gene Expression” (J Med Chem, 2021).
Active and inactive are the calls of the source. No cut-off for these calls is given here.

Key:
[1] = test system: HeLa; assay: Induction of cellular senescence in human HeLa cells assessed as positive SA-beta-Gal cells at 0.5 to 4 uM incubated for 18 days by inverted fluorescence microscopic analysis; format: functional, cell-based; details: dose 0.5-4 µM, time 18.0 day
How it was run: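 HeLa cells were exposed to compound for 18 days, with drug-containing medium replaced every three days. Cells were then fixed 15 min at room temperature and stained for β-galactosidase at 37 °C overnight. Stained cells were examined under an inverted microscope.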

[2] = test system: Quadruplex DNA [UNDEFINED MUTATION]; assay: Binding affinity to telomeric Htg24 G-quadruplex DNA G17A mutant (unknown origin) assessed as negative fluorescence signal at 5 uM under pH condition 7.4 by fluorescence titration analysis; format: nucleic-acid assay; details: Homo sapiens
How it was run: (§1)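 Ligand 5 μM mixed with wild-type or point-mutant Htg24 in Tris-HCl buffer with 60 mM KCl; signal change calculated as (F mutant − F wild type)/F wild type.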

[3] = test system: Quadruplex DNA [UNDEFINED MUTATION]; assay: Binding affinity to telomeric Htg24 G-quadruplex DNA G16A mutant (unknown origin) assessed as negative fluorescence signal at 5 uM under pH condition 7.4 by fluorescence titration analysis; format: nucleic-acid assay; details: Homo sapiens; how it was run: as §1
[4] = target: Telomerase reverse transcriptase (Homo sapiens) (UniProt O14746); assay: Inhibition of telomerase in human HeLa cells incubated for 36 hrs by TRAP assay; format: cell-based; details: dose 1-20 µM
Chain of Telomerase reverse transcriptase (Homo sapiens) (O14746 whole entry): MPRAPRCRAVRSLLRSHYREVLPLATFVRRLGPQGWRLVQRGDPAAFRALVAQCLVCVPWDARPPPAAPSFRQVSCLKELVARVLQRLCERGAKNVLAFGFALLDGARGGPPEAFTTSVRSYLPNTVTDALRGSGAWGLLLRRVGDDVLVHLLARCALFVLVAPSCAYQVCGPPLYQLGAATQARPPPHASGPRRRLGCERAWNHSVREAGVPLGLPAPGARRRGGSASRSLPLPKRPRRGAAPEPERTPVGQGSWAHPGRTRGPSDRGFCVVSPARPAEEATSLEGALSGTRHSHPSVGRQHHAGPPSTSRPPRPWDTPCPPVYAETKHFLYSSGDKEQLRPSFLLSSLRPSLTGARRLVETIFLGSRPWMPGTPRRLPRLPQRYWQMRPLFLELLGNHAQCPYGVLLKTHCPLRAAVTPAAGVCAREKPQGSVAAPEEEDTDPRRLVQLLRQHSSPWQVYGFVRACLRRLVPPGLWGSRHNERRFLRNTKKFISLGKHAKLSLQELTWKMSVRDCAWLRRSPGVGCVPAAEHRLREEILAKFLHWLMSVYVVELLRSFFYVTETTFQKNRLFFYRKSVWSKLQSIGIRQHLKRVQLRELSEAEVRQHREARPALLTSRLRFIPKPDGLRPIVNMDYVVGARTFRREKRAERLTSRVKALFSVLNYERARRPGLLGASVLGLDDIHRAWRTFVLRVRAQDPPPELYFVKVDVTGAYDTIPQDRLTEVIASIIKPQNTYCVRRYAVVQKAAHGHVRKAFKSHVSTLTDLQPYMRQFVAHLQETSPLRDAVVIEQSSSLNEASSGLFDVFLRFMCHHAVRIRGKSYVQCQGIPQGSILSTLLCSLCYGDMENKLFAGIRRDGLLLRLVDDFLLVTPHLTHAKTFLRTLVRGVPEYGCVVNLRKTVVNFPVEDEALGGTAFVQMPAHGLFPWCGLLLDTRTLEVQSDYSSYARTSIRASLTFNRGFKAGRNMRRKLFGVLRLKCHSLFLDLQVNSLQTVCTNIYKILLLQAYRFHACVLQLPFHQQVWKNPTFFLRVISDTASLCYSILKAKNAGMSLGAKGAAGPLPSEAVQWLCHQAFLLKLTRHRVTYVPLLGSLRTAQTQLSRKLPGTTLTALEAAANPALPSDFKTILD
How it was run: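 HeLa cells were treated with ligand for 36 h, and 10^6 cells were lysed in CHAPS buffer on ice for 30 min. Extract protein (10–750 ng/ml) was extended with TS primer in TRAP buffer (pH 8.3) at 30 °C for 30 min, then heat-inactivated at 95 °C. Products were PCR-amplified for 33 cycles, resolved on 10% native PAGE and stained with SYBR Gold.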

[5] = test system: Quadruplex DNA; assay: Binding affinity to telomeric Htg24 G-quadruplex DNA (unknown origin) assessed as emission wavelength at 480 to 483 nm at pH 7.4 by spectrophotometric method; format: nucleic-acid assay
[6] = test system: Quadruplex DNA [UNDEFINED MUTATION]; assay: Effect on confirmation of telomeric Htg24 G-quadruplex DNA T12G mutant (unknown origin) assessed as hybrid topology at 5 uM at pH 7.4 by circular dichroism analysis; format: nucleic-acid assay; details: Homo sapiens
How it was run: (§2)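 CD spectra recorded on G4-DNA and ligand, each at 5 μM, in 10 mM Tris-HCl, pH 7.4, with 60 mM KCl. Scan range 220–340 nm in a 1 mm quartz cuvette, 1 nm bandwidth and step, 0.5 s/point. Each spectrum is the average of three scans.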

[7] = test system: Quadruplex DNA [UNDEFINED MUTATION]; assay: Binding affinity to telomeric Htg24 G-quadruplex DNA G23C mutant (unknown origin) assessed as fluorescence signal at 5 uM under pH condition 7.4 by fluorescence titration analysis; format: nucleic-acid assay; details: Homo sapiens
How it was run: (§3)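 Ligand held at 5 μM and mixed with each Htg24 point mutant in Tris-HCl buffer containing 60 mM KCl, pH 7.4. Fluorescence was read, and the signal change was computed as (F mutant − F wild type)/F wild type.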

[8] = test system: Quadruplex DNA [UNDEFINED MUTATION]; assay: Binding affinity to telomeric Htg24 G-quadruplex DNA G22A mutant (unknown origin) assessed as negative fluorescence signal at 5 uM under pH condition 7.4 by fluorescence titration analysis; format: nucleic-acid assay; details: Homo sapiens; how it was run: as §3
[9] = test system: Quadruplex DNA [UNDEFINED MUTATION]; assay: Binding affinity to telomeric Htg24 G-quadruplex DNA G17C mutant (unknown origin) assessed as negative fluorescence signal at 5 uM under pH condition 7.4 by fluorescence titration analysis; format: nucleic-acid assay; details: Homo sapiens; how it was run: as §1
[10] = test system: Quadruplex DNA [UNDEFINED MUTATION]; assay: Binding affinity to telomeric Htg24 G-quadruplex DNA G3A mutant (unknown origin) assessed as negative fluorescence signal at 5 uM under pH condition 7.4 by fluorescence titration analysis; format: nucleic-acid assay; details: Homo sapiens; how it was run: as §3
[11] = test system: Quadruplex DNA [UNDEFINED MUTATION]; assay: Effect on confirmation of telomeric Htg24 G-quadruplex DNA G16A mutant (unknown origin) assessed as parallel topology at 5 uM at pH 7.4 by circular dichroism analysis; format: nucleic-acid assay; details: Homo sapiens; how it was run: as §2
[12] = test system: Quadruplex DNA [UNDEFINED MUTATION]; assay: Binding affinity to telomeric Htg24 G-quadruplex DNA G5C mutant (unknown origin) assessed as negative fluorescence signal at 5 uM under pH condition 7.4 by fluorescence titration analysis; format: nucleic-acid assay; details: Homo sapiens; how it was run: as §3
[13] = test system: Quadruplex DNA [UNDEFINED MUTATION]; assay: Binding affinity to telomeric Htg24 G-quadruplex DNA G21C mutant (unknown origin) assessed as strong fluorescence signal at 5 uM under pH condition 7.4 by fluorescence titration analysis; format: nucleic-acid assay; details: Homo sapiens; how it was run: as §1
[14] = test system: Quadruplex DNA [UNDEFINED MUTATION]; assay: Binding affinity to telomeric Htg24 G-quadruplex DNA G3C mutant (unknown origin) assessed as negative fluorescence signal at 5 uM under pH condition 7.4 by fluorescence titration analysis; format: nucleic-acid assay; details: Homo sapiens; how it was run: as §3
[15] = target: Quadruplex DNA; assay: Binding affinity to telomeric Htg22 G-quadruplex DNA (unknown origin) assessed as dissociation constant by isothermal titration calorimetric analysis; format: nucleic-acid assay
How it was run: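 ITC at 25 °C: DNA preannealed at 95 °C for 5 min, cooled and held at 4 °C overnight, in 25 mM KH2PO4, 60 mM KCl, pH 7.4, 0.5% DMSO. DNA 10 μM in cell, ligand 500 μM in syringe; 19 injections of 4 s, 150 s apart, 750 rpm stirring; blank heat subtracted before model fitting.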

[16] = test system: Quadruplex DNA; assay: Binding affinity to telomeric Htg24 G-quadruplex DNA (unknown origin) at pH 7.4 by fluorescence titration analysis; format: nucleic-acid assay
[17] = test system: Quadruplex DNA [UNDEFINED MUTATION]; assay: Binding affinity to telomeric Htg24 G-quadruplex DNA G23A mutant (unknown origin) assessed as fluorescence signal at 5 uM under pH condition 7.4 by fluorescence titration analysis; format: nucleic-acid assay; details: Homo sapiens; how it was run: as §3
[18] = test system: Quadruplex DNA; assay: Binding affinity to telomeric Htg24 G-quadruplex DNA (unknown origin) assessed as compound-DNA complex stoichiometry ratio of 1:1 by Job's plot analysis; format: nucleic-acid assay
[19] = test system: Quadruplex DNA; assay: Binding affinity to telomeric Htg24 G-quadruplex DNA (unknown origin) assessed as fold increase in fluorescence signal at 5 uM under pH condition 7.4 by fluorescence method; format: nucleic-acid assay
How it was run: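 Ligand 5 μM with each nucleic acid at 15 μM in 10 mM Tris-HCl pH 7.4, 60 mM KCl; emission enhancement expressed as F/F0 against ligand without DNA.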

[20] = test system: Quadruplex DNA [UNDEFINED MUTATION]; assay: Binding affinity to telomeric Htg24 G-quadruplex DNA G22C mutant (unknown origin) assessed as negative fluorescence signal at 5 uM under pH condition 7.4 by fluorescence titration analysis; format: nucleic-acid assay; details: Homo sapiens; how it was run: as §3
[21] = test system: Quadruplex DNA [UNDEFINED MUTATION]; assay: Effect on confirmation of telomeric Htg24 G-quadruplex DNA T6G mutant (unknown origin) assessed as hybrid topology at 5 uM at pH 7.4 by circular dichroism analysis; format: nucleic-acid assay; details: Homo sapiens; how it was run: as §2
[22] = test system: Quadruplex DNA; assay: Binding affinity to telomeric Htg24 G-quadruplex DNA (unknown origin) assessed as stroke shift under at 480 to 483 nm at pH 7.4 by spectrophotometric method
[23] = test system: Quadruplex DNA [UNDEFINED MUTATION]; assay: Effect on confirmation of telomeric Htg24 G-quadruplex DNA A8G mutant (unknown origin) assessed as hybrid topology at 5 uM at pH 7.4 by circular dichroism analysis; format: nucleic-acid assay; details: Homo sapiens; how it was run: as §2
[24] = test system: Quadruplex DNA [UNDEFINED MUTATION]; assay: Binding affinity to telomeric Htg24 G-quadruplex DNA G11A mutant (unknown origin) assessed as fluorescence signal at 5 uM under pH condition 7.4 by fluorescence titration analysis; format: nucleic-acid assay; details: Homo sapiens
[25] = test system: Quadruplex DNA [UNDEFINED MUTATION]; assay: Binding affinity to telomeric Htg24 G-quadruplex DNA G3T mutant (unknown origin) assessed as negative fluorescence signal at 5 uM under pH condition 7.4 by fluorescence titration analysis; format: nucleic-acid assay; details: Homo sapiens; how it was run: as §3

Activity [2]: Active | Activity [3]: Active | inhibition [4]: Dose-Dependent Effect | Activity [5]: 642 nm | Activity [6]: Active | Activity [7]: inactive | Activity [8]: Active | Activity [9]: Active | Activity [10]: Active | Activity [11]: Active | Activity [12]: Active | Activity [13]: Active | Activity [14]: Active | Kd [15]: 0.71 µM | Activity [16]: Active | Activity [17]: inactive | Activity [18]: Active | fold change (FC) [19]: 120 | Activity [20]: Active | Activity [21]: Active | Activity [22]: 162 nm | Activity [23]: Active | Activity [24]: inactive | Activity [25]: Active
SMILES: CN(C)c1ccc(/C=C/c2cc(/C=C3\Sc4ccccc4N3CCCN3CCOCC3)c3ccccc3[n+]2C)cc1.[I-]
Activity [1]: Active
